Screening results as filed in PubChem.
This is one part of a sample in which hits are shown more often than they occur.
CHOP inh – blocks CHOP induction under ER stress; CHO-K1 CHOP-promoter luciferase, tunicamycin-induced, 15-18 h; 220,000 tested, 3.8% active; inhibition, % at 10 µM;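 active = compounds that reduced the stress-induced luciferase reporter signal by more than about 70% of percent inhibition, limit read from the data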;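 note: 0% = tunicamycin plus vehicle and 100% = wells without tunicamycin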
NOD2-RIPK2 inh – blocks binding of human NOD2 to RIPK2 | CHO BLA complementation NOD2-RIPK2, CCF4 ratio | inhibition, % at 4.98 µM | 360,000 tested, 0.38% active | O43353; in the data active = inhibition above about 21%;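 note: 0% = vehicle only and 100% = reference blocker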
UPR CHOP act – activators of apoptotic arm of unfolded protein response (CHOP); CHO-CHOP luciferase reporter, UPR activation, luminescence; percent of tunicamycin response over DMSO baseline; activation, % at 10 µM; 330,000 tested, 0.34% active;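 active = at 10 µM dose, activation of 40% or more, normalized to positive control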;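 note: 100% = tunicamycin at 10 µg/mL and 0% = DMSO alone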
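Test system: CHO CHOP reporter cells. Input: 500 CHO-CHOP cells per well. Medium: F12 with 10% FBS. Technique: luciferase luminescence. Measure: percent activation relative to tunicamycin control. Dosing: 10 µM compound, 0.5% DMSO. Timing: 16-18 h cell attachment, then 6 h compound exposure, 37 °C.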
TLR4 MyD88 comp – inhibitors of human TLR4-MyD88 binding. O00206+Q99836. HeLa CL3-4 TLR4/MyD88 BLA complementation, FRET ratio. inhibition, % at 8.4 µM. 200,000 tested, 0.18% active. AID 861; in the data active = inhibition above about 25%;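 note: 0% = vehicle and 100% = reference inhibitor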
UPR XBP1 act – adaptive UPR (XBP1) activation; CHO-XBP1 luciferase reporter, IRE1-XBP1 UPR activation, luminescence; percent of tunicamycin response, DMSO as zero; activation, % at 20 µM; 330,000 tested, 0.33% active; AID 463104;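 active = versus positive control, 20 µM dose yields 30% or more activation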;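 note: 100% = tunicamycin at 10 µg/mL and 0% = DMSO only wells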
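Assay system: CHO-XBP1 luciferase reporter cells; Schedule: 6 h treatment, 37 °C; Detection: glow luminescence from Steady-Glo reagent; Benchmarks: high control tunicamycin 10 µg/mL final, low control DMSO vehicle only.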
TLR9-MyD88 inh – TLR9-MyD88 interaction inhibition; Q9NR96+Q99836; CHO BLA complementation TLR9-MyD88, CCF4 FRET ratio; inhibition, % at 4.98 µM; 340,000 tested, 0.21% active; AID 504734;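 active = inhibition above the mean over all tested compounds plus 3 SD, cut at about 21% in these data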;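 note: 0% = DMSO only wells and 100% = clavulanate BLA inhibitor control wells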
Target sequence (Q99836 whole entry, looked up): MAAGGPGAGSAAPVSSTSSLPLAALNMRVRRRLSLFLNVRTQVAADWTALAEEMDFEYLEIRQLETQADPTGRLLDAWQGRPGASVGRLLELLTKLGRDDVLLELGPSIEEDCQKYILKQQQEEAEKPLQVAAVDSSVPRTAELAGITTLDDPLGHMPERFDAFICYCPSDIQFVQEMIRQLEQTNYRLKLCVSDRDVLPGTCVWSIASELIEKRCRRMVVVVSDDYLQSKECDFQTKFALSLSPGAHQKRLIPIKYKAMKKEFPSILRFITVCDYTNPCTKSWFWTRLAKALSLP
Target sequence (Q9NR96 whole entry, looked up): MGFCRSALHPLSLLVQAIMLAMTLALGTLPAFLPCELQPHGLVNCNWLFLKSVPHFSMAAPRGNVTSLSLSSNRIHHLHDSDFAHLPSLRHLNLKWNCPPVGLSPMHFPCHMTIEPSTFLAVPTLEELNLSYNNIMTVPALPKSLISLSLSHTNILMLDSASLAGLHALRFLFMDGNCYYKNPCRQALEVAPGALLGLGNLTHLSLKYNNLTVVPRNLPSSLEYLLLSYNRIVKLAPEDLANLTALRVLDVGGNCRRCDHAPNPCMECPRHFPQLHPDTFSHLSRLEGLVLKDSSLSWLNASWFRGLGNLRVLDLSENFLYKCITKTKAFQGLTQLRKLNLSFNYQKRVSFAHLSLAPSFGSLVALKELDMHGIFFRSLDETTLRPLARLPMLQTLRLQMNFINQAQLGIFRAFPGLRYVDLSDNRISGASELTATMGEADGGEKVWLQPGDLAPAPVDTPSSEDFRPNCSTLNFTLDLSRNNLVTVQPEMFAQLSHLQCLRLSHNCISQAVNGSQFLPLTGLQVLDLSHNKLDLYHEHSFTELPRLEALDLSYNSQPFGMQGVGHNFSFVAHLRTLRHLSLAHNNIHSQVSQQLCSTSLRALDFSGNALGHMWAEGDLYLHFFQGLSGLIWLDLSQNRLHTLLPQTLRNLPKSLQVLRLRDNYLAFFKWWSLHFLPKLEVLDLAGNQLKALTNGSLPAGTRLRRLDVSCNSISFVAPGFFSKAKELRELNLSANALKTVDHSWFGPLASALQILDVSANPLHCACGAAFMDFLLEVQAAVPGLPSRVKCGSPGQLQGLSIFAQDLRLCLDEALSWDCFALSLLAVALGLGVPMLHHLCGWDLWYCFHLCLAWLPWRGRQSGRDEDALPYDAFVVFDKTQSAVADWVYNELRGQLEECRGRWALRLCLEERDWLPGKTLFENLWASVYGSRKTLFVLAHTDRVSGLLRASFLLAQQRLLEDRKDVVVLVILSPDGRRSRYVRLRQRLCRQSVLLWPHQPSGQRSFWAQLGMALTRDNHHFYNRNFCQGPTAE
* hit, by the source's call; . = no result given; ! = repeats disagree.

SMILES	CHOP inh	NOD2-RIPK2 inh	UPR CHOP act	TLR4 MyD88 comp	UPR XBP1 act	TLR9-MyD88 inh
CN(C)C(=O)c1ccc(Cc2cn(C)c3ccccc23)nc1	.	-5	.	.	.	.
CCOC1=C2[C@H](c3ccc(CC)cc3)N(S(=O)(=O)c3ccc(C)cc3)C[C@H]2n2c(=O)n(-c3ccccc3)c(=O)n2C1	.	-8	.	.	.	.
CC1CC(C)CN(C(=O)c2ccc3c(c2)N(Cc2ccccc2)CCS3)C1 (stereo not given)	73*	9	-1	-10	0	-2
O=S(=O)(c1cc(Cl)ccc1Br)N1CCCCC1	55	-5	0	1	-1	-5
Cc1ncccc1C(=O)N1CCCC(c2cc(C(=O)Nc3ccc(C(C)(C)C)cc3)no2)C1 (stereo not given)	.	2	.	.	.	.
Cn1c(=O)cc(SCC(=O)NCCC2=CCCCC2)c2cc(Cl)ccc21	93*	4	-1	-11	-2	-6
CC(C)CCNC(=O)C(=O)NCC1OCCCN1S(=O)(=O)c1cccs1 (stereo not given)	.	-1	0	.	-3	-8
COc1cc(SC)ccc1C(=O)Nc1ccc(Cl)cn1	86*	-6	-7	-2	-10	10
O=C(Cc1cn(Cc2cccc(Cl)c2)c2ccccc12)N1CCCCCC1	76*	7	-2	0	-4	10
O=C1NC[C@H](CCCCN2C[C@H](Cc3ccc(O)cc3)N(CC3CCCCC3)C(=O)C2=O)N(CC2CCCCC2)C1=O	.	-4	.	.	.	.
C=CCN(CC=C)S(=O)(=O)c1ccc(F)cc1	79*	3	2	-9	-2	-1
COc1ccc(C)cc1N1CC(C(=O)Nc2cccc(C(=O)NC3CC3)c2)CC1=O (stereo not given)	.	-3	.	.	.	1
Cc1cccc(C2(c3cccc(C)c3)CC2C(=O)Nc2ccc([N+](=O)[O-])cc2O)c1 (stereo not given)	103*	-5	10	11	2	0
Cc1ccc2[nH]c(C)c(CCNC(=O)c3cc4cc([N+](=O)[O-])ccc4oc3=O)c2c1	89*	0	-3	2	4	-9
CC(C)Oc1cccc(NC(=O)C2(C)CCN2C(=O)C(C)C)c1 (stereo not given)	.	-1	.	.	.	.
CC(C)=CCC/C(C)=C/Cc1c(O)ccc(C(=O)/C=C/c2ccc(O)cc2)c1O	86*	-1	0	-2	5	-3
Cc1nn(CC(O)COc2ccc3c(c2)CCC3)c(C)c1Br (stereo not given)	82*	0	7	1	-3	-5
CCOC(=O)C1CCCN(c2nc3ccccc3nc2C(C#N)C(=O)NCc2ccccc2)C1 (stereo not given)	74*	-2	-1	0	-4	-1
COc1ccc(CC(=O)OCc2cc3cccc(C)c3[nH]c2=O)cc1	26	-4	-2	10	-1	6
CCOC(=O)C1=C[C@@H](CC)N(S(=O)(=O)c2ccc(C)cc2)[C@H]1c1cccc(Cl)c1	.	-10	.	.	.	.
O=C(Nc1cccn2nc(COCCO)nc12)C(c1ccccc1)c1ccccc1	.	-10	.	.	.	.
CCCCC(=O)N(C)c1c(CC)nc2c(OCCC)cccn12	.	0	.	.	.	.
CCNC(=O)C1(C)CCN(C(=O)c2cccc(C(F)(F)F)c2)C1 (stereo not given)	.	-1	.	.	.	.
CC(=O)Nc1sc2c(c1CN1CCN(c3ccc(F)cc3)CC1)CCCC2	79*	-5	5	-10	-2	-7
CCC(=O)NC(c1ccccc1Cl)c1c(O)ccc2ccccc12 (stereo not given)	20	1	-1	4	-4	0
SMILES	CHOP inh	NOD2-RIPK2 inh	UPR CHOP act	TLR4 MyD88 comp	UPR XBP1 act	TLR9-MyD88 inh
Cc1ccc2oc(=O)n(CCCOc3ccccc3C)c2c1	82*	13	1	-15	3	2
Cc1ccc(C2=Nc3ccccc3N=C(C(Cl)Cl)C2)cc1	84*	0	-4	-2	-6	-9
Cc1ccccc1-c1cc(-c2ccccc2O)n[nH]1	80*	-3	5	-11	1	-1
COC(=O)c1cc(Nc2cc(C)c3c(O)cccc3n2)cc(C(=O)OC)c1	60	4	7	.	17	-11
Cc1ccc(/C=C2/NC(=O)N(Cc3ccccc3)C2=O)s1	44	7	-1	-1	-1	17
CCCCC(=O)Nc1nnc(S(=O)(=O)N2CCCCCC2)s1	.	1	0	.	-6	6
Cc1ccc(S(=O)(=O)N2CCCCC2)cc1NC(=O)CN1C(=O)CN(C)C1=O	86*	-12	-1	1	-5	0
COc1cc(C)ccc1OCCOCCOc1c(C)cc(C)cc1Br	84*	-12	-1	-2	-1	-13
Cc1nc2c(cnn2-c2ccccc2Cl)c(=O)n1-c1ccc(N2CCC(C)CC2)cc1	77*	10	2	7	-1	1
CC(C)COC(=O)N(C)C[C@H]1OCc2cnnn2CCCC(=O)N([C@H](C)CO)C[C@@H]1C	.	4	.	.	.	-10
Cc1ccccc1OCC(=O)N(CC(C)C)c1c(N)n(CC(C)C)c(=O)[nH]c1=O	-19	0	0	.	-4	-10
COc1ccccc1-c1c(C(F)(F)F)oc2cc(OCC(=O)Nc3ccccc3C(F)(F)F)ccc2c1=O	34	0	0	9	1	5
Cc1[nH]c2ccccc2c1C1C(c2ccccc2)=NN=C(C(C)C)N1O (stereo not given)	72*	5	-2	-2	-1	3
CC(C)OC(=O)CC(=O)CSc1nc2c(cc1C#N)CCCC2	80*	-15	1	-8	-2	6
O=C(Nc1cnccn1)Nc1ccc(Cl)cc1Cl	78*	-19	2	-14	4	2
CC(=O)Nc1ccc(NC(=O)c2cc([N+](=O)[O-])cc([N+](=O)[O-])c2)cc1	.	-3	0	.	1	-8
Cn1cccc1C(=O)NC(=O)COC(=O)CC12CC3CC(CC(C3)C1)C2	80*	1	-3	5	-1	1
Oc1ccc(C[C@@H]2CNC(=S)N2CCc2cc(C(F)(F)F)cc(C(F)(F)F)c2)cc1	80*	-4	0	.	-1	8
O=C(COc1ccc(-c2ccccc2)cc1)N/N=C/c1cc(O)ccc1Br	81*	9	2	-10	-5	-7
O=C1NC(=O)C(=CC=Cc2ccccc2)S1	.	-7	.	.	.	2
CC1CCCC(C)N1/N=C/C=C/c1ccccc1[N+](=O)[O-] (stereo not given)	71*	-4	2	-2	1	-6
COc1ccc(Cl)cc1Nc1nc(NCCO)nc(N2CCCC2)n1	74*	-1	-1	10	2	9
CC1=C(C(=O)OCC(C)C)C(c2cccc(F)c2)N2C(=O)C(C)SC2=N1 (stereo not given)	78*	0	-3	-6	-5	-11
COC(=O)n1c(=S)oc2cc(Cl)ccc21	90*	.	-3	-16	-3	.
OC(c1ccc(F)cc1)c1nc(-c2ccoc2)cs1 (stereo not given)	.	-10	.	.	.	.
